Experimental data pooled from the literature.
Protocols differ between the studies behind these lines.

Structure (SMILES) | test system | conditions | endpoint | value
CCc1cc(C(=O)NC)c2nccc(N3CCc4c(cc(Cn5ccnc5)cc4-c4cn(C)nc4C(F)(F)F)C3=O)c2c1 | male Sprague-Dawley rat, plasma | oral, 100 mg/kg, single dose | AUC(0-inf) | 37300 ng·h/mL
Cc1cn2nc(-c3cc(=O)n4cc(N5CCNC6(CC6)C5)ccc4n3)cc(C)c2n1 | cynomolgus monkey, plasma | – | fraction unbound | 0.15
CCOC(=O)[C@@]12C[C@@H]1[C@@H](n1ccc3c(NC)nc(C#Cc4ccc(Cl)s4)nc31)[C@H](O)[C@@H]2O | male Sprague-Dawley rat, plasma | intravenous, 0.5 mg/kg | AUC(0-t) | 27.6 ng·h/mL
CCn1ncc2c(N3CCC(c4ccccn4)C3)nc(-c3ccccn3)nc21 (stereo not drawn) | PAMPA | 10 µM, 3 h, pH 7.4 | Papp | 30.2 ×10⁻⁶ cm/s
CCNc1ccnc(Nc2cccc(-c3cccnc3)c2)n1 | PAMPA | 50 nM, 30 min | Papp | 2200 ×10⁻⁶ cm/s
N#CC1CCCN(c2nc(-c3ccccn3)nc3ccccc23)C1 (stereo not drawn) | PAMPA | 10 µM, 3 h, pH 7.4 | Papp | 22.4 ×10⁻⁶ cm/s
C=CC(=O)N1CC2CC(n3nc(-c4ccc(C(=O)Nc5ccccn5)cc4)c4c(N)ncnc43)CC2C1 (stereo not drawn) | male Wistar rat, plasma | oral, 10 mg/kg | AUC(0-t) | 2730 ng·h/mL
CC[C@H](C)Nc1ccnc(Nc2cccc(-c3cccnc3)c2)n1 | PAMPA | 50 nM, 30 min | Papp | 2000 ×10⁻⁶ cm/s
c1ccc(C2CCN(c3nc(-c4ccn[nH]4)nc4ccccc34)C2)nc1 (stereo not drawn) | PAMPA | 10 µM, 3 h, pH 7.4 | Papp | 41.5 ×10⁻⁶ cm/s
